Assays:
[1] = test system: Erythroleukemia cell line; test: Percentage of benzidine-positive murine erythroleukemia cells on day 6.; assay type: functional, Mus musculus
Outline: (§1)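 Clone 745A erythroleukemia cells were exposed continuously from seeding (1 × 10^5 cells/mL) to graded twofold concentrations over at least a 10-fold range, in at least two experiments, with a Me2SO (210 mM) positive control. On day 6, hemoglobin-containing cells were stained blue with acid benzidine peroxide and counted by light microscopy. The optimum concentration was averaged across experiments.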

[2] = test system: Erythroleukemia cell line; test: Cell growth was measured on day 3, after murine erythroleukemia cells were exposed at a cell concentration of 1*10e5 cells/mL.; assay type: functional, Mus musculus
Outline: (§2)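 Friend murine erythroleukemia cells (clone 745A) were grown in DMEM with 15% fetal calf serum at 37 °C in 10% CO2. Agents were given as aqueous, ethanol or acetone solutions at seeding (1 × 10^5 cells/mL) and left on continuously. Cells were counted electronically on day 3 or day 6 and expressed as percentage of control growth. Runs were in duplicate.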

[3] = test system: Erythroleukemia cell line; test: Cell growth was measured on day 6 after murine erythroleukemia cells were exposed at a cell concentration of 1*10e5 cells/mL.; assay type: functional, Mus musculus; outline: as §2
[4] = test system: Erythroleukemia cell line; test: Concentration producing the maximum percentage of benzidine-positive cells after 6-days of continuous exposure in murine leukemia cells.; assay type: functional, cell-based; conditions: Mus musculus; outline: as §1

Compound | Benzidine positive cells [1] | Cell growth [2] | Cell growth [3] | Concentration [4]
CC(C)n1ccccc1=O | 90% | 96% | 80% | 2 mM
CN1CCCC1=O [METHYLPYRROLIDONE] | 87% | 97% | 83% | 10 mM
O=C(Nc1ccccn1)c1ccccn1 | 33% | 35% | 50% | 1 mM
O=C(CCl)Nc1ccccn1 | 83% | 98% | 119% | 2 mM
CCn1ccccc1=O | 86% | 78% | 79% | 4 mM
CNC(C)=O | 90% | 121% | 55% | 40 mM
CC(=O)Nc1ccccc1 [ACETANILIDE] | 71% | 75% | 65% | 4 mM
O=C1CCCN1 [2-PYRROLIDONE] | 89% | 26% | 100% | 100 mM
CN1CCCCCC1=O | 90% | 109% | 68% | 2 mM
CCN1CCCC1=O | 90% | 53% | 81% | 10 mM
CC(=O)Nc1ccncc1 | 34% | 37% | 60% | 5 mM
CCN1CCCCC1=O | 87% | 186% | 84% | 4 mM
CCN1CCCCCC1=O | 96% | 106% | 63% | 4 mM
CC(=O)Nc1cccnc1 | 86% | 183% | 167% | 5 mM
CC(=O)Nc1ccccn1 | 85% | 144% | 58% | 2 mM
CC(=O)NC1CCCCC1 | 92% | 95% | 150% | 4 mM
CN1CCCCC1=O | 89% | 97% | 69% | 5 mM
CC(=O)N1CCCCCC1=O | 53% | 102% | 85% | 4 mM

Compound | Benzidine positive cells [1] | Cell growth [2] | Cell growth [3] | Concentration [4]
Oc1ccccn1 | 95% | 114% | 77% | 16 mM
CCCn1ccccc1=O | 82% | 112% | 129% | 2 mM
CC(=O)N1CCCC1 | 60% | 54% | 99% | 4 mM
O=C1CCCCCN1 [CAPROLACTAM] | 82% | 95% | 81% | 20 mM
O=C(Nc1ccccn1)C(F)(F)F | 69% | 98% | 89% | 1 mM
CC(=O)N1CCCCC1 | 85% | 50% | 138% | 8 mM
CC(=O)N(C)C | 84% | 32% | 21% | 40 mM
CNC(=O)c1ccccc1 | 62% | 54% | 99% | 1 mM
O=C1CCCCN1 | 64% | 72% | 67% | 40 mM
CNC(=O)c1cccnc1 [NICOTINYL METHYLAMIDE] | 93% | 94% | 78% | 4 mM
CCCCn1ccccc1=O | 76% | 103% | 125% | 1 mM
CC(=O)N(c1ccccn1)c1ccccn1 | 36% | 74% | 85% | 2 mM
CNC(=O)c1ccccn1 | 60% | 50% | 80% | 2 mM
CCCCCCn1ccccc1=O | 58% | 101% | 75% | 1 mM
CC(=O)N1CCCCC1=O | 86% | 170% | 74% | 20 mM
CC(=O)N1CCCC1=O | 73% | 156% | 116% | 20 mM
Cn1ccccc1=O | 89% | 74% | 62% | 4 mM
